Source: PubChem BioAssay
Many of the other results were omitted from the sample, so hits are more common in it than they were.
KDM4C inh: KDM4C (human) demethylase inhibition | GST-KDM4C 2-372, H3K9me3 peptide, LANCE TR-FRET | inhibition, % at 12.5 µM | hit rate 0.15% among 96,000;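 active = mean replicate inhibition above about 25%, with at least 55% of replicates also reaching it, limit read from the data, passing the limit was not always enough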
Target sequence (Q9H3R0 2-372 limits assumed): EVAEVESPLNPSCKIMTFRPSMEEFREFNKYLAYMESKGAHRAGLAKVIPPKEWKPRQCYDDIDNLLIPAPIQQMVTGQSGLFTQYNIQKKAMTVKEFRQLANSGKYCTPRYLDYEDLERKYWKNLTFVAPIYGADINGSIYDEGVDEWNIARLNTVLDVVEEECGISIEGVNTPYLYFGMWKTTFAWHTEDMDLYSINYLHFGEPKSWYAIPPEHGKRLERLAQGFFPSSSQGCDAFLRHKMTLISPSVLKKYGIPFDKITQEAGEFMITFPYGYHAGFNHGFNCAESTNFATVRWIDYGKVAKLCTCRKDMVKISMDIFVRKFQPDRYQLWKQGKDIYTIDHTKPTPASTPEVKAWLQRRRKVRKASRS
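Test system – GST-tagged GASC-1 (JMJD2C) catalytic fragment, aa 2-372 · Medium – HEPES buffer, pH 7.5, plus ascorbate · Reagent – H3K9me3 peptide with Fe(II)/2OG · Compound – one test concentration per compound · Timing – 30 min reaction, 60 min detection, RT · Technique – TR-FRET with Eu antibody and ULight streptavidin, EDTA stop · Read-out basis – inhibition from TR-FRET ratio decrease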
T cruzi growth-1: blocks T. cruzi growth in NIH3T3 culture; T. cruzi beta-gal in NIH3T3, GalScreen luminescence, 90 h; inhibition, % at 8.34 µM; hit rate 5.9% among 77,000; AID 624255;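 active = mean inhibition above about 93%, with at least 55% of replicates each passing it, limit read from the data, passing the limit was not always enough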
IDH1 mut inh: IDH1 R132H (human) inhibition; IDH1 R132H reductase, diaphorase/resazurin fluorescence, 60 min; AID 624101; hit rate 0.18% among 70,000; inhibition, % at 10 µM; O75874; in the data active = inhibition above about 34%;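 note: 0% = DMSO and 100% = no enzyme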
T cruzi growth-2: Trypanosoma cruzi proliferation inhibition | hit rate 72% among 5,600 | AID 651739 | T. cruzi beta-gal in NIH3T3, GalScreen luminescence, 90 h | inhibition, % at 8.35 µM | shares compounds with T cruzi growth-1;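 active = mean replicate inhibition above about 95% and at least 55% of replicates individually reaching it, limit read from the data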
T cruzi growth-3: inhibitors of T. cruzi proliferation | shares compounds with T cruzi growth-1 | T. cruzi beta-gal in NIH3T3, GalScreen luminescence, 90 h | inhibition, % at 2.09 µM | hit rate 21% among 5,600 | AID 651740;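 active = mean inhibition above about 95%, with at least 55% of replicates also reaching it, limit read from the data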;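 note: plate controls were neutral control median for no effect and positive control median for full effect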
3T3 cytotox: NIH/3T3 (mouse) viability loss | shares compounds with T cruzi growth-1 | NIH/3T3 viability, CellTiter-Glo ATP luminescence, 90 h | cytotoxicity (signal decrease), % at 8.35 µM | hit rate 14% among 5,600 | AID 651742;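 active = mean signal decrease across replicates above about 35% based on untreated-well scatter, with enough replicates individually passing, limit read from the data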;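 note: 0% = median of neutral control wells and 100% = median of positive control wells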
3T3 cytotox 2: kills mouse NIH/3T3 fibroblasts; shares compounds with T cruzi growth-1; NIH/3T3 viability, CellTiter-Glo ATP luminescence, 90 h; inhibition, % at 24.9 µM; hit rate 56% among 5,600;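 active = mean loss of cell viability signal at or above a set limit, and enough replicates individually reaching it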;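 note: 0% = median of neutral control wells and 100% = median of positive control wells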
* marks the source's active call; other numbers are inactive results.

Screening CC(NC(=O)c1ccccc1N)C(N)=O (centres undefined) returned IDH1 mut inh 0.1.
COc1ccccc1C#Cc1ccc([C@H]2[C@@H](C#N)N(C(=O)C3CCC3)[C@@H]2CO)cc1 was read as KDM4C inh 0.4, T cruzi growth-1 inconclusive, T cruzi growth-2 105.7*, T cruzi growth-3 108.2*, 3T3 cytotox 1.6 and 3T3 cytotox 2 95.9*.
Screening C[C@@H]1CN([C@H](C)CO)C(=O)Cc2cc(NC(=O)Nc3cccc4ccccc34)ccc2O[C@H]1CN(C)Cc1ccccc1 returned KDM4C inh -3.9, T cruzi growth-1 49.3 and IDH1 mut inh -0.3.
`COc1ccc(Cl)cc1N(CC(=O)Nc1cc(Cl)ccc1Cl)S(C)(=O)=O` gave IDH1 mut inh -0.1.
`N#C[C@@H]1[C@H](c2ccc(C3=CCCCC3)cc2)[C@H](CO)N1C(=O)c1ccccn1` gave KDM4C inh 4.4, T cruzi growth-1 101.0*, T cruzi growth-2 100.4*, T cruzi growth-3 104.6*, 3T3 cytotox 16.2 and 3T3 cytotox 2 15.5.
Screening C[C@@H]1CCCCO[C@@H](CN(C)S(=O)(=O)c2ccc(F)cc2)[C@H](C)CN([C@@H](C)CO)C(=O)c2cc(NC(=O)Nc3ccc(C(F)(F)F)cc3)ccc2O1 returned KDM4C inh -0.7, T cruzi growth-1 100.0*, IDH1 mut inh 3.3, T cruzi growth-2 109.2*, T cruzi growth-3 113.6*, 3T3 cytotox -8.0 and 3T3 cytotox 2 12.4.
Screening COc1cccc(S(=O)(=O)N(C)C[C@@H]2OCc3cn(nn3)CCCC(=O)N([C@@H](C)CO)C[C@@H]2C)c1 returned KDM4C inh -1.3 and T cruzi growth-1 -109.8.
COc1ccc(CN(C)C[C@H]2OCCCC[C@H](C)Oc3ccc(NS(=O)(=O)c4ccc(Cl)cc4)cc3C(=O)N([C@H](C)CO)C[C@@H]2C)cc1 was read as KDM4C inh 14.2 and T cruzi growth-1 88.6.
`COc1ccc(NC(=O)Nc2ccc3c(c2)C(=O)N([C@H](C)CO)C[C@H](C)[C@H](CN(C)C(=O)Nc2ccc(C(F)(F)F)cc2)OCCCC[C@@H](C)O3)cc1` gave KDM4C inh -0.6 and IDH1 mut inh 1.3.
For CN(CC(=O)Nc1ccc(Nc2ccccc2)cc1)S(=O)(=O)c1cc(Cl)ccc1Cl the results were IDH1 mut inh 0.1.
Screening COc1ccccc1NC(=O)N(C)C[C@@H]1Oc2ncc(C#CCC(C)C)cc2C(=O)N([C@H](C)CO)C[C@@H]1C returned KDM4C inh -3.2, T cruzi growth-1 74.0 and IDH1 mut inh -0.2.
Screening O=C(O)CCc1ccc(-c2ccc(Cl)cc2)n1-c1ccc(C(=O)O)cc1 returned IDH1 mut inh 3.1.
Cc1ccccc1S(=O)(=O)N1CC[C@H]2[C@@H](CO)N(C)c3ccc(Br)cc3[C@H]21 was read as KDM4C inh -0.7 and T cruzi growth-1 68.6.
For C[C@@H]1CN([C@H](C)CO)S(=O)(=O)c2ccc(Br)cc2O[C@@H]1CN(C)S(=O)(=O)c1ccccc1 the results were KDM4C inh -1.8 and IDH1 mut inh -4.6.
Screening CCn1c(SCC(=O)Nc2ccc(Br)c(Cl)c2)nnc1-c1ccccc1O returned IDH1 mut inh 0.0.
C[C@@H]1CN([C@H](C)CO)C(=O)CCCn2cc(nn2)CO[C@@H]1CN(C)S(=O)(=O)c1ccc2ccccc2c1 was read as KDM4C inh 3.0 and T cruzi growth-1 33.6.
C[C@@H]1CN([C@@H](C)CO)S(=O)(=O)c2ccc(C#CCN(C)C)cc2O[C@H]1CN(C)Cc1ccncc1 was read as KDM4C inh 5.8, T cruzi growth-1 107.0*, IDH1 mut inh 12.8, T cruzi growth-2 108.0*, T cruzi growth-3 inconclusive, 3T3 cytotox 27.2 and 3T3 cytotox 2 45.6*.
Screening C[C@H](CO)N1C[C@H](C)[C@H](CN(C)Cc2ccc(C(=O)Nc3ccccc3N)cc2)Oc2ccc(NC(=O)Nc3ccc(C(F)(F)F)cc3)cc2CC1=O returned IDH1 mut inh 0.0.
Screening COc1ccc(S(=O)(=O)Nc2ccc3c(c2)CC(=O)N([C@@H](C)CO)C[C@H](C)[C@@H](CN(C)Cc2ccccc2)O3)cc1 returned KDM4C inh -0.5, T cruzi growth-1 78.7 and IDH1 mut inh -0.5.
`Cc1nnc(SCC(=O)Nc2cc(Cl)c(Cl)cc2Cl)s1` gave IDH1 mut inh -0.2.
